According to ChEMBL document CHEMBL1765003, “Discovery of (1S,2R,3R)-2,3-dimethyl-2-phenyl-1-sulfamidocyclopropanecarboxylates: novel and highly selective aggrecanase inhibitors” (J Med Chem, 2011):
pIC50: −log10 of the molar value.

Legend:
[1] = Half life in Sprague-Dawley rat at 10 mg/kg, po; assay type: ADME, organism-based; design: dose 10 mg/kg, route oral; conditions: in vivo
Cytochrome P450 2D6 = Cytochrome P450 2D6 (Homo sapiens, UniProt P10635); assay: Inhibition of CYP2D6 at up to 50 uM; assay type: ADME
[2] = biological target: T1, A disintegrin and metalloproteinase with thrombospondin motifs 4 (Homo sapiens, UniProt O75173); assay: Inhibition of human recombinant aggrecanase 1 after 150 mins by fluorescence plate reader
T1 sequence (O75173 whole entry): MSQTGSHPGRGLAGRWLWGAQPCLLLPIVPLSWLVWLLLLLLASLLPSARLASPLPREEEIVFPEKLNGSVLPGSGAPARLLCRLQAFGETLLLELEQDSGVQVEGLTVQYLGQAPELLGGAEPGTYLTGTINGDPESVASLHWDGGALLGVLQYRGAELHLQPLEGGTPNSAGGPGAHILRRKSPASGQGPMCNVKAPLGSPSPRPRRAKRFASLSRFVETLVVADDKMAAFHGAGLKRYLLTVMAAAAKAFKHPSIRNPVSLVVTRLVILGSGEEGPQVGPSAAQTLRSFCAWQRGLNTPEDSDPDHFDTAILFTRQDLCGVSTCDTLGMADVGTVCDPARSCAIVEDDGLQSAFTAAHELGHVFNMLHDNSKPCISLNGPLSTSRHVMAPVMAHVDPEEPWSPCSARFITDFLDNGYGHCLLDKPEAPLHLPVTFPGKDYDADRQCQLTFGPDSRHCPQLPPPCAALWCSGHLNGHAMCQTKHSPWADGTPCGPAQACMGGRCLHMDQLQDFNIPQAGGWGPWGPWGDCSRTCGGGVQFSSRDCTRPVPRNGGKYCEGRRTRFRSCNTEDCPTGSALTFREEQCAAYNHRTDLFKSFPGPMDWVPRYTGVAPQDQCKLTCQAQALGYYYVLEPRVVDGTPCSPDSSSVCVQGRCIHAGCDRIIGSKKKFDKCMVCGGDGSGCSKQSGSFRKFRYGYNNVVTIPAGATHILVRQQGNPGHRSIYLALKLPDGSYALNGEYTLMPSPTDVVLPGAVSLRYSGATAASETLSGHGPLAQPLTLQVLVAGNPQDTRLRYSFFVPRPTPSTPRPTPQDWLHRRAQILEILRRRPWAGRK

[3] = Clearance in Sprague-Dawley rat at 1 mg/kg, iv; assay type: ADME, organism-based; design: dose 1 mg/kg, route intravenous; conditions: in vivo
In short: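 Intravenous dose of 1 mg/kg. Blood sampled at 0.50, 1, 2, 4, 8 and 24 h. Plasma obtained by centrifugation at 10 000 rpm for 5 min and kept at −20 °C until analysis.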

Collagenase 3 = Collagenase 3 (Homo sapiens, UniProt P45452); assay: Inhibition of human recombinant MMP13 after 60 mins by fluorescence plate reader
In short: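 rh-MMP-13 at 40 ng/mL with 5 μM 7-MCA-Pro-CHA-Gly-NVal-His-Ala-DPA, in Tris-HCl pH 7.5/NaCl/CaCl₂/0.05% Brij-35. Pretreatment with inhibitor for 15 min at 25 °C, then substrate started the reaction. Fluorescence (ex 325/em 405 nm) read at 60 min. IC50 from three central linear points, averaged over ≥2 determinations.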

Cytochrome P450 3A4 = Cytochrome P450 3A4 (Homo sapiens, UniProt P08684); assay: Inhibition of CYP3A4 at up to 50 uM; assay type: ADME
Stromelysin-1 = Stromelysin-1 (Homo sapiens, UniProt P08254); assay: Inhibition of human recombinant MMP3 after 60 mins by fluorescence plate reader
In short: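 rh-MMP-3 at 40 ng/mL with 10 μM MOCAc-Arg-Pro-Lys-Pro-Val-Glu-Nva-Trp-Arg-Lys(Dnp)-NH₂, in Tris-HCl pH 7.5/NaCl/CaCl₂/Brij-35 buffer. Inhibitor preincubated for 15 min at 25 °C. Fluorescence (ex 325/em 405 nm) read at 60 min. IC50 from three central linear points; at least two determinations averaged.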

Interstitial collagenase = biological target: T2, Interstitial collagenase (Homo sapiens, UniProt P03956); assay: Inhibition of human recombinant MMP1 after 60 mins by fluorescence plate reader
T2 sequence (P03956 whole entry): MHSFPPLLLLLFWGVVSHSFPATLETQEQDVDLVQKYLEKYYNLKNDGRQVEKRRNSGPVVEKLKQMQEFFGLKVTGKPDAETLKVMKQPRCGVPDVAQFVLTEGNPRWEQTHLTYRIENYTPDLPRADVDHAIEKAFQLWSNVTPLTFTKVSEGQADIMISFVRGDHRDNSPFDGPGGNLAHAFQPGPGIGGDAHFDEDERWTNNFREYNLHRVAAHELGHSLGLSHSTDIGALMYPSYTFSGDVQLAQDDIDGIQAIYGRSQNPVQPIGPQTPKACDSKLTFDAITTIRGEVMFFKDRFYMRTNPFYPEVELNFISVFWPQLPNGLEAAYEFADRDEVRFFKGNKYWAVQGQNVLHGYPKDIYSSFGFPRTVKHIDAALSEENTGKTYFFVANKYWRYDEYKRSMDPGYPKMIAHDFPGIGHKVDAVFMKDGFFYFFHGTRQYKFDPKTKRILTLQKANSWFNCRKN
In short: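 Recombinant human enzyme at 20 ng/mL with 10 μM MOCAc-Lys-Pro-Leu-Gly-Leu-A2pr(Dnp)-Ala-Arg-NH₂, in 100 mM Tris-HCl pH 7.5, 150 mM NaCl, 10 mM CaCl₂, 0.05% Brij-35. Enzyme pretreated with inhibitor for 15 min at 25 °C, then substrate added. Fluorescence (ex 325, em 405 nm) read at 60 min. IC50 taken from three points in the linear range; mean of ≥2 determinations.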

[4] = biological target: Disintegrin and metalloproteinase domain-containing protein 17 (Homo sapiens, UniProt P78536); assay: Inhibition of human recombinant TACE after 60 mins by fluorescence plate reader
In short: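 rh-TACE at 80 ng/mL with 10 μM MCA-Pro-Leu-Ala-Gln-Ala-Val-Dpa-Arg-Ser-Ser-Ser-Arg-NH₂, in 100 mM Tris-HCl pH 7.5, 150 mM NaCl, 10 mM CaCl₂, 0.05% Brij-35. Inhibitor preincubated for 15 min at 25 °C. Fluorescence (ex 325/em 405 nm) read at 60 min. IC50 from three linear-range points; mean of ≥2.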

Sequence of Cytochrome P450 2D6 (P10635 whole entry): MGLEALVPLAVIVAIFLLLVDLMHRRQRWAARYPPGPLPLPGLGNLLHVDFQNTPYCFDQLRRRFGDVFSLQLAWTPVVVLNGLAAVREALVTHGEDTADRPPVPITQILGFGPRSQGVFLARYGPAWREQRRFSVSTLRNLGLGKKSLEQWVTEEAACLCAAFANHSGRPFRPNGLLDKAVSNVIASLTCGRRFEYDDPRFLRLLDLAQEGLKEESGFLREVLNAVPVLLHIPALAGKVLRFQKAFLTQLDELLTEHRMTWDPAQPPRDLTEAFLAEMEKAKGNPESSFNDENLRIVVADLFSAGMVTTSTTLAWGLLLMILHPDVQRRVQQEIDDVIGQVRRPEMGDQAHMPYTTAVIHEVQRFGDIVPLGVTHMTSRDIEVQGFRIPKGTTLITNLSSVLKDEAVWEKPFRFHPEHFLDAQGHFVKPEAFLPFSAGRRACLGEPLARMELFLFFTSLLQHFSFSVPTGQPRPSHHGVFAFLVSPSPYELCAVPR
Sequence of Disintegrin and metalloproteinase domain-containing protein 17 (P78536 whole entry, the tested form may be a part): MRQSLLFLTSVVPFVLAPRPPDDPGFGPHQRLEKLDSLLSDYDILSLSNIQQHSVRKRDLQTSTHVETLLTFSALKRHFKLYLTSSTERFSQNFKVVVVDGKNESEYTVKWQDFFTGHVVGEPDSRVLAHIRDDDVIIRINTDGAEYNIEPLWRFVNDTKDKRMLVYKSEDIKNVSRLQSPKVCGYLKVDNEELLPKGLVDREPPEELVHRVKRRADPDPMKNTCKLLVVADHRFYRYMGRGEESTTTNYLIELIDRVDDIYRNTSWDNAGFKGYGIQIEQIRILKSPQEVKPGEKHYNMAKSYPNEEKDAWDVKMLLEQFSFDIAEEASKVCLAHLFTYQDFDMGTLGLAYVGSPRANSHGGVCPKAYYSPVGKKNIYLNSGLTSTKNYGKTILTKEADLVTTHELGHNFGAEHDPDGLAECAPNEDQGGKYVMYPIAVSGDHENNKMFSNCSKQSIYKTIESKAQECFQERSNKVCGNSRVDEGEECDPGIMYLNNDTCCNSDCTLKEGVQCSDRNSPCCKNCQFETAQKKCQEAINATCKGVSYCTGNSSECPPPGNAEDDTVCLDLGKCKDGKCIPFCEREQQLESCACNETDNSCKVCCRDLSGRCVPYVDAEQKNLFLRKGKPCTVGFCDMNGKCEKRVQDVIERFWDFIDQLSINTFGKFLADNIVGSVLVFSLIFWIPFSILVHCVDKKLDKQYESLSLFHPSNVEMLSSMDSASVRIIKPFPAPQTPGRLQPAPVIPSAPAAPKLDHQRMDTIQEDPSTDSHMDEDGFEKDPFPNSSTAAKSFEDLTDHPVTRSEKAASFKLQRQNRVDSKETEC
Sequence of Cytochrome P450 3A4 (P08684 whole entry): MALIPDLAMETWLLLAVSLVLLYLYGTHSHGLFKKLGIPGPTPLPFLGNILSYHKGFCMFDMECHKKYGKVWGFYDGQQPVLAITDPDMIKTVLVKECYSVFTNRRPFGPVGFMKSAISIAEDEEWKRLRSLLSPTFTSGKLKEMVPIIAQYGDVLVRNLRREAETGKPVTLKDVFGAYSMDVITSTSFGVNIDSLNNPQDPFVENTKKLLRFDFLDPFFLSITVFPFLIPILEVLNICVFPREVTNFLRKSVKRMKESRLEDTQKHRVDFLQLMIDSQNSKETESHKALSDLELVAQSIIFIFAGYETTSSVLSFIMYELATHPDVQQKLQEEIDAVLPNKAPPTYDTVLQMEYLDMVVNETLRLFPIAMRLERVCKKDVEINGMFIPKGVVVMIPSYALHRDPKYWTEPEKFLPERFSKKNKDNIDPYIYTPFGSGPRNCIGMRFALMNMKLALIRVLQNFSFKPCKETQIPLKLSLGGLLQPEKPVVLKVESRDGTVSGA
Sequence of Stromelysin-1 (P08254 whole entry): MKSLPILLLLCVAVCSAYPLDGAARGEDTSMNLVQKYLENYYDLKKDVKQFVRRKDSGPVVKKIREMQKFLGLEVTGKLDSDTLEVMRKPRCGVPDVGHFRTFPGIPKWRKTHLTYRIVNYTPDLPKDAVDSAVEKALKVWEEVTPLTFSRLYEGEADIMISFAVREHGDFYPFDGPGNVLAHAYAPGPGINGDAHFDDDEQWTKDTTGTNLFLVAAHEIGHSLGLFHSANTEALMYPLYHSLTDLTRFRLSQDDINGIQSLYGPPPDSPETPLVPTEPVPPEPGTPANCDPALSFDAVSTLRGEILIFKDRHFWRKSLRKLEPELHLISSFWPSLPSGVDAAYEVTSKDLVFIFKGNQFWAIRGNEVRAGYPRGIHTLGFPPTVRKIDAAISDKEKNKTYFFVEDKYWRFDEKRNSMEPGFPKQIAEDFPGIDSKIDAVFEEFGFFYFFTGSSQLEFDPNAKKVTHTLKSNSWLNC

With `C[C@@H]1[C@](C)(c2ccccc2)[C@]1(NS(=O)(=O)N1CCc2c(nc3cc(F)ccn23)C1)C(=O)O` the half-life [1] was 4 h, the “inhibition (INH)” value (Cytochrome P450 2D6) was “Not Active” and the pIC50 [2] was 7.64. The clearance [3] was 1 mL/min/kg, the pIC50 (Collagenase 3) was under 5.00 and the “inhibition (INH)” value (Cytochrome P450 3A4) was “Not Active”. For the same compound, the pIC50 (Stromelysin-1) was 5.02, the pIC50 (Interstitial collagenase) was under 5.00 and the pIC50 [4] was under 5.00.
